Measured values reported in ChEMBL document CHEMBL1126276, “Synthesis and antimalarial properties of 1-imino derivatives of 7-chloro-3-substituted-3,4-dihydro-1,9(2H,10H)-acridinediones and related structures” (J Med Chem, 1992).
Values joined by “and” are separate entries in the source; they are usually repeats but may differ in a detail not shown here. Equal values may be shown once.

How the values were obtained:
Format in all cases: functional
Plasmodium berghei [1] = assay: Antimalarial activity in Plasmodium berghei infected mice (Mus musculus) after 40 mg/kg subcutaneous dose
How it was run: (§1)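 […] in mice infected with a normal drug-sensitive P. berghei strain. Compound dissolved or suspended in sesame or peanut oil, given as a single subcutaneous dose 72 h postinfection.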

Plasmodium berghei [2] = assay: Antimalarial activity in Plasmodium berghei infected mice (Mus musculus) after subcutaneous 640 mg/kg dose
How it was run: (§2)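 Normal drug-sensitive P. berghei strain in mice. Compound dissolved or suspended in sesame or peanut oil, given parenterally as a single subcutaneous dose 72 h postinfection.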

Plasmodium berghei [3] = assay: Antimalarial activity in Plasmodium berghei infected mice (Mus musculus) after 160 mg/kg subcutaneous dose; how it was run: as §1
Plasmodium berghei [4] = assay: Antimalarial activity in Plasmodium berghei infected mice (Mus musculus) after subcutaneous 160 mg/kg dose; how it was run: as §2
Plasmodium berghei [5] = assay: Antimalarial activity in Plasmodium berghei infected mice (Mus musculus) after subcutaneous 320 mg/kg dose; how it was run: as §2
Plasmodium berghei [6] = assay: Antimalarial activity Plasmodium berghei infected mice (Mus musculus) after 640 mg/kg subcutaneous dose; how it was run: as §1
Plasmodium berghei [7] = assay: Antimalarial activity in Plasmodium berghei infected mice (Mus musculus) after 20 mg/kg subcutaneous dose; how it was run: as §1
Plasmodium berghei [8] = assay: Antimalarial activity in Plasmodium berghei infected mice (Mus musculus) after 320 mg/kg subcutaneous dose; how it was run: as §1
Plasmodium berghei [9] = assay: Antimalarial activity in Plasmodium berghei infected mice (Mus musculus) after 80 mg/kg subcutaneous dose; how it was run: as §1

Structure (SMILES)	Delta mean survival time (Plasmodium berghei [1])	No. of cured mice (Plasmodium berghei [2])	Delta mean survival time (Plasmodium berghei [3])	No. of cured mice (Plasmodium berghei [4])	No. of cured mice (Plasmodium berghei [5])	Delta mean survival time (Plasmodium berghei [6])	Delta mean survival time (Plasmodium berghei [7])	Delta mean survival time (Plasmodium berghei [8])	Delta mean survival time (Plasmodium berghei [9])	No. of cured mice (Plasmodium berghei [2]; 640 mg/kg)	Delta mean survival time (Plasmodium berghei [6]; 640 mg/kg)
O=C1CC(c2c(Cl)cccc2Cl)Cc2c1c(=O)c1cc(Cl)ccc1n2O (configuration not stated)	1.5	2	5.8	1	3	11.2	0.7	23.9	5.1	–	–
O=C1CC(c2ccccn2)Cc2nc3ccc(Cl)cc3c(O)c21 (configuration not stated)	–	–	2.4	–	–	4.4	–	7.3	1.1	–	–
Cc1ccc(C2C/C(=N\CCCN(C)C)c3c(nc4ccc(Cl)cc4c3O)C2)cc1 (configuration not stated)	0.8	2	6.6	–	2	9.8	–	6.5	1.4	–	–
COc1ccc2nc3c(c(O)c2c1)C(=O)CC(c1ccc(C(F)(F)F)cc1)C3 (configuration not stated)	-0.3	–	2.9	–	–	4.4	–	2.3	0.1	–	–
CN(C)CCC/N=C1\CC(c2ccc([N+](=O)[O-])cc2)Cc2nc3ccc(Cl)cc3c(O)c21 (configuration not stated)	1	1	8.6	–	–	11.8	0.4	11.6	3	–	–
CCN(CC)CC/N=C1\CC(c2cc(OC)c(OC)c(OC)c2)Cc2c1c(=O)c1cc(Cl)ccc1n2O (configuration not stated)	0.8	–	1.2	–	–	6	–	5	–	–	–
CCN(CC)CCO/N=C1\CC(c2ccc(Cl)c(Cl)c2)Cc2c1c(=O)c1cc(Cl)ccc1n2O (configuration not stated)	–	–	2.1	–	–	8.7	–	3.7	0.9	–	–
O=C1CC(c2cccc(C(F)(F)F)c2)Cc2c1c(=O)c1cc(Cl)ccc1n2[O-].[Na+] (configuration not stated)	7.8	5	13.8	–	3	–	6.4	16	10	–	–
O=C1CC(c2ccc(Cl)c(Cl)c2)Cc2nc3ccc(Cl)cc3c(O)c21 (configuration not stated)	–	2	7.7	1	1	11.2	–	10.2	2.1	–	–
O=C1CC(c2ccc(Cl)c(Cl)c2)Cc2c1c(=O)c1ccccc1n2O (configuration not stated)	–	2	5.1	–	1	12.6	–	7.7	3.1	–	–
COc1ccc(C2C/C(=N\CCCN(C)C)c3c(n(O)c4ccc(Cl)cc4c3=O)C2)cc1 (configuration not stated)	–	3	0.7	–	–	8.4	–	6.5	0.1	–	–
O=c1c2c(n(O)c3ccc(Cl)cc13)CC(c1cccc(C(F)(F)F)c1)C/C2=N\C1CCN(Cc2ccccc2)CC1 (configuration not stated)	6.8	1	8.6	2	–	11.1	–	8.4	3.8	–	–
N=C1CC(c2cccc(C(F)(F)F)c2)Cc2c1c(=O)c1cc(Cl)ccc1n2O (configuration not stated)	1.4	–	3.8	–	–	8.2	–	7.6	3.4	–	–
COc1cc(C2CC(=O)c3c(n(O)c4ccc(Cl)cc4c3=O)C2)cc(OC)c1OC (configuration not stated)	–	–	1.8	–	–	7	–	2.7	1.3	–	–
O=C1CC(C2CCCCC2)Cc2c1c(=O)c1cc(Cl)ccc1n2O (configuration not stated)	–	1	2.9	–	–	12.7	–	6.5	2.5	–	–
CCC1/C(=N\CCCN(C)C)c2c(nc3ccc(Cl)cc3c2O)CC1c1ccc(C(F)(F)F)cc1 (configuration not stated)	3.3	–	–	–	2	–	0.3	10	5.3	4 and 3	6.7 and 10.2
CSCCC/N=C1\CC(c2ccc(Cl)c(Cl)c2)Cc2c1c(=O)c1cc(Cl)ccc1n2O (configuration not stated)	–	1	1.7	–	–	3.7	–	4.1	–	–	–
O=C1CC(c2ccccc2)Cc2c1c(=O)c1cc(Cl)ccc1n2O (configuration not stated)	4	3	5.7	2	2	11.5	1.8	9.3	5.6	–	–
C/N=C1\CC(c2ccc(Cl)c(Cl)c2)Cc2c1c(=O)c1cc(Cl)ccc1n2O (configuration not stated)	–	3	6.4	–	–	10.8	–	10.7	3.3	–	–
COc1cc(C2C/C(=N\CCCN(C)C)c3c(n(O)c4ccc(Cl)cc4c3=O)C2)cc(OC)c1OC (configuration not stated)	–	–	1	–	–	4.3	–	4	–	–	–
Cc1ccc(C2C/C(=N\CCCN(C)C)c3c(n(O)c4ccc(Cl)cc4c3=O)C2)cc1 (configuration not stated)	0.2	4	3	–	2	1	–	6	1.8	–	–
O=C1CC(c2cccc3ccccc23)Cc2c1c(=O)c1cc(Cl)ccc1n2O (configuration not stated)	–	4	6.9	–	2	13.7	–	5.7	2.3	–	–
O=C1CC(c2cccc(C(F)(F)F)c2)Cc2nc3ccc(Cl)cc3c(O)c21 (configuration not stated)	–	–	2.3	–	–	5.3	–	3.3	0.3	–	–
O=C1CC(c2ccc(C(F)(F)F)cc2)Cc2nc3ccc(Br)cc3c(O)c21 (configuration not stated)	5	4	4.4	1	3	12.8	3.6	10.6	3	–	–
COc1ccc(C2CC(=O)c3c(n(O)c4ccc(Cl)cc4c3=O)C2)cc1 (configuration not stated)	0.6	–	1.4	–	–	5.7	0.6	4.6	1.2	–	–
CN(C)CCC/N=C1\CC(c2ccncc2)Cc2nc3ccc(Cl)cc3c(O)c21 (configuration not stated)	0.1	–	1.3	–	–	4.3	0.7	2.5	1.3	–	–
